Laboratory results taken from ChEMBL document CHEMBL1142960, “Synthesis and structure-activity relationships for 2,4-dinitrobenzamide-5-mustards as prodrugs for the Escherichia coli nfsB nitroreductase in gene therapy” (J Med Chem, 2007).
≈ marks a conversion by molar mass, not a printed value.

Legend:
WiDr [1] = assay: Antiproliferative activity against human WiDr NTRneo cells after 18 hrs; format: functional, cell-based
V79 [2] = assay: Selectivity ratio of IC50 for V79 NTR-ve cells to IC50 for V79 NTRpuro cells; format: functional, Cricetulus griseus
[3] = Stability in alpha MEM at 37 degC after 24 hrs; format: physicochemical; settings: read-out: Stability
How it was run: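 Percent parent compound remaining, by HPLC, after holding in α-MEM with 5% fetal calf serum at 37 °C for 24 h.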

[4] = Solubility in alpha MEM; format: physicochemical
How it was run: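 Solubility (mM) in α-MEM with 5% fetal calf serum at ambient temperature, measured by HPLC.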

V79 [5] = assay: Antiproliferative activity against chinese hamster V79 NTRpuro cells after 18 hrs; format: functional, cell-based; settings: Cricetulus griseus, V79, 18 h
V79 [6] = assay: Antiproliferative activity against chinese hamster wild-type V79 NTR-ve cells after 18 hrs; format: functional, cell-based; settings: Cricetulus griseus, V79, 18 h
WiDr [7] = assay: Antiproliferative activity against human wild type WiDr NTR-ve cells after 18 hrs; format: functional, cell-based
[8] = Antiproliferative activity against human Skov3 NTRneo cells after 18 hrs; format: functional, cell-based; settings: SK-OV-3, 18 h
WiDr [9] = assay: Selectivity ratio of IC50 for WiDr NTR-ve cells to IC50 for WiDr NTRneo cells; format: functional, Homo sapiens
EMT6 [10] = assay: Selectivity ratio of IC50 for EMT6 NTR-ve cells to IC50 forEMT6 NTRpuro cells; format: functional, Mus musculus
EMT6 [11] = assay: Antiproliferative activity against mouse wild type EMT6 NTR-ve cells after 18 hrs; format: functional, cell-based; settings: EMT6, 18 h
EMT6 [12] = assay: Antiproliferative activity against mouse EMT6 NTRpuro cells after 18 hrs; format: functional, cell-based; settings: EMT6, 18 h
[13] = Selectivity ratio of IC50 for Skov3 NTR-ve cells to IC50 for Skov3 NTRneo cells; format: functional, Homo sapiens
[14] = Antiproliferative activity against human wild type Skov3 NTR-ve cells after 18 hrs; format: functional, cell-based

Compound	IC50 (WiDr [1]) [µM]	Ratio IC50 (V79 [2])	remaining at 24 h [3] [%]	solubility [4] [µM]	IC50 (V79 [5]) [µM]	IC50 (V79 [6]) [µM]	IC50 (WiDr [7]) [µM]	IC50 [8] [µM]	Ratio IC50 (WiDr [9])	Ratio IC50 (EMT6 [10])	IC50 (EMT6 [11]) [µM]	IC50 (EMT6 [12]) [µM]	Ratio IC50 [13]	IC50 [14] [µM]
O=C(NOCCO)c1cc(N(CCCl)CCCl)c([N+](=O)[O-])cc1[N+](=O)[O-]	25	76	100	2100 (≈ 864 µg/mL)	13	750	895	11	39	85	560	6.6	>90	> 1190
CC(O)CNC(=O)c1cc(N(CCCl)CCCl)c([N+](=O)[O-])cc1[N+](=O)[O-] (configuration not stated)	19	21	107	1200 (≈ 491 µg/mL)	21	438	586	9.5	30	233	593	2.6	75	705
NCCNC(=O)c1cc(N(CCCl)CCCl)c([N+](=O)[O-])cc1[N+](=O)[O-]	5.9	11	99	9200 (≈ 3630 µg/mL)	52	462	180	6.8	38	413	124	0.37	69	417
O=C(NCCn1ccnc1)c1cc(N(CCCl)CCCl)c([N+](=O)[O-])cc1[N+](=O)[O-]	11	6.6	94	500 (≈ 223 µg/mL)	46	273	163	4.1	18	52	178	2.6	140	438
O=C(NCCCN1CCOCC1)c1cc(N(CCBr)CCBr)c([N+](=O)[O-])cc1[N+](=O)[O-]	57	9.2	74	860 (≈ 488 µg/mL)	16	148	134	34	2.4	3.6	56	16	7.3	272
O=C(NC(CO)(CO)CO)c1cc(N(CCCl)CCCl)c([N+](=O)[O-])cc1[N+](=O)[O-]	9.8	91	97	1800 (≈ 819 µg/mL)	13	1050	700	4.2	61	1530	693	0.45	205	970
O=C(NCCCN1CCOCC1)c1cc(N(CCCl)CCCl)c([N+](=O)[O-])cc1[N+](=O)[O-]	90	3.4	96	22000 (≈ 10500 µg/mL)	105	348	163	55	1.9	8	199	24	14	692
COC(=O)CCNC(=O)c1cc(N(CCBr)CCBr)c([N+](=O)[O-])cc1[N+](=O)[O-]	2.1	45	70	280 (≈ 147 µg/mL)	1.1	52	80	2.3	47	149	76	0.59	49	110
O=C(NO)c1cc(N(CCBr)CCBr)c([N+](=O)[O-])cc1[N+](=O)[O-]	0.39	180	69	1200 (≈ 547 µg/mL)	0.2	34	45	0.31	92	500	33	0.07	180	59
O=C(NCCCCN1CCOCC1)c1cc(N(CCCl)CCCl)c([N+](=O)[O-])cc1[N+](=O)[O-]	23	5.9	91	2000 (≈ 985 µg/mL)	25	142	68	9.3	3	28	192	7.4	61	447
CS(=O)(=O)OCCN(CCOS(C)(=O)=O)c1cc(C(=O)NCC(O)CO)c([N+](=O)[O-])cc1[N+](=O)[O-] (configuration not stated)	23	13	54	9000 (≈ 4900 µg/mL)	16	237	347	10	17	31	251	8	43	379
CS(=O)(=O)OCCN(CCBr)c1cc(C(=O)NO)c([N+](=O)[O-])cc1[N+](=O)[O-]	1.16	112	48	1500 (≈ 707 µg/mL)	0.9	97	113	1.44	100	156	63	0.41	115	146
CS(=O)(=O)c1cc([N+](=O)[O-])c(N(CCCl)CCCl)cc1C(=O)NCC(O)CO (configuration not stated)	994	2.3	106	16000 (≈ 7330 µg/mL)	427	843	1980	745	2	6.4	1200	189	3.3	2320
